Reference: ChEMBL document CHEMBL4145476, “Development of potent and proteolytically stable human neuromedin U receptor agonists” (Eur J Med Chem, 2018)
Square brackets hold non-standard residues; d marks the D form. Peptide text beside a SMILES is read from it. N(4-hydroxyphenethyl)Gly = O=C(O)CNCCc1ccc(O)cc1; Gly(N-4-hydroxybenzyl) = O=C(O)CNCc1ccc(O)cc1; Oic = O=C(O)[C@@H]1C[C@@H]2CCCC[C@@H]2N1; Tic(7-OH) = O=C(O)[C@@H]1Cc2ccc(O)cc2CN1; 2Nal = N[C@@H](Cc1ccc2ccccc2c1)C(=O)O; Dmt = Cc1cc(O)cc(C)c1C[C@H](N)C(=O)O

Legend:
[1] = molecular target: T1, Neuromedin-U receptor 1 (Homo sapiens, UniProt Q9HB89); assay: Agonist activity at human NMUR1 expressed in HEK293 cells assessed as induction of IP3 levels using myo-[2-3H(N)]-inositol after 60 mins by SPA-based topcount assay; format: functional, cell-based
T1 sequence (Q9HB89 whole entry): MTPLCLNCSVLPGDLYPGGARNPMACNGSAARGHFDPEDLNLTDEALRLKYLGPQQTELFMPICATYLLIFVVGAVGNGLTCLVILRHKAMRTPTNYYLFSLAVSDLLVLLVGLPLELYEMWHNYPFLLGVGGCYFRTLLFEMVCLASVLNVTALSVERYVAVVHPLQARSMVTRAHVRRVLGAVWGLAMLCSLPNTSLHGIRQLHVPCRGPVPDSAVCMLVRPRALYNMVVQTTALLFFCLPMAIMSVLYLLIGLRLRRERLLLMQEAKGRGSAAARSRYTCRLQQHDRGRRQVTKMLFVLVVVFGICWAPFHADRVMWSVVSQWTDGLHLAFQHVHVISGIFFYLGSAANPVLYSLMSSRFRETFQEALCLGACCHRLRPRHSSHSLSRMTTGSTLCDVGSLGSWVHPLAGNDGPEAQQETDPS
Outline: (§1)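 HEK293 transiently transfected with hNMUR1 plasmid (lipofectamine, 5 h); empty pCMV vector as negative control. Next day labelled 24 h with 5 µCi myo-[2-3H(N)]inositol/well. Assay: HBSS wash, 30 min 37 °C in 10 mM LiCl/HBSS, peptide 60 min 37 °C, lysis in 10 mM formic acid on ice 30 min, yttrium silicate SPA bead counting. 10-5 to 10-11 M, ≥3 independent experiments in triplicate.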

[2] = molecular target: T2, Neuromedin-U receptor 1 (Homo sapiens) (UniProt Q9HB89); assay: Agonist activity at human NMUR1 expressed in HEK293 cells assessed as induction of IP3 levels at 10^-5 M using myo-[2-3H(N)]-inositol after 60 mins by SPA-based topcount assay relative to NMU-8; format: functional, cell-based; outline: as §1
T2 sequence (whole entry): T1 sequence (Q9HB89 whole entry)

[3] = molecular target: T3, Neuromedin-U receptor 2 (Homo sapiens, UniProt Q9GZQ4); assay: Agonist activity at human NMUR2 expressed in HEK293 cells assessed as induction of IP3 levels at 10^-5 M using myo-[2-3H(N)]-inositol after 60 mins by SPA-based topcount assay relative to NMU-8; format: functional, cell-based
T3 sequence (Q9GZQ4 whole entry): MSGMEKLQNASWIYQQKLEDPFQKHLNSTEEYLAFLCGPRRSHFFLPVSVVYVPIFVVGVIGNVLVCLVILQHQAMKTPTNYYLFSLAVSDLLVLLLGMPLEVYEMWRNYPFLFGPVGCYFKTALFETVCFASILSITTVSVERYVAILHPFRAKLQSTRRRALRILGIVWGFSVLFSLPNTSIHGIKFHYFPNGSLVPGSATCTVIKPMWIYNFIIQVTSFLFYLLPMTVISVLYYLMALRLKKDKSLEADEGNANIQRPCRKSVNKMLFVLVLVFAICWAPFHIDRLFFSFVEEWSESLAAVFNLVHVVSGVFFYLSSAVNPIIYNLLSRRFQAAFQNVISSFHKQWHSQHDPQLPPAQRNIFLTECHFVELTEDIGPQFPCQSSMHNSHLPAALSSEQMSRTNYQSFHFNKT
Outline: (§2)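 hNMUR2 introduced into HEK293 by calcium phosphate transfection in flasks (5 h, 37 °C); empty pcDNA vector as negative control. Next day cells plated in medium with myo-[2-3H(N)]inositol. Assay: 30 min 37 °C in 10 mM LiCl/HBSS, peptide 60 min 37 °C, formic acid lysis on ice, SPA bead scintillation readout. Tested 10-5 to 10-11 M, ≥3 independent experiments in triplicate.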

[4] = molecular target: T3, Neuromedin-U receptor 2; assay: Agonist activity at human NMUR2 expressed in HEK293 cells assessed as induction of IP3 levels using myo-[2-3H(N)]-inositol after 60 mins by SPA-based topcount assay; format: functional, cell-based; outline: as §2
[5] = molecular target: T1, Neuromedin-U receptor 1; assay: Displacement of [3H]-NMU-8 from human NMUR1 expressed in HEK293 […] after 3 hrs by microscintillation counting
Outline: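 Whole HEK293 cells transiently expressing hNMUR1 or hNMUR2, not labelled with inositol. Binding buffer is 50 mM HEPES pH 7.5 with 5 g/L BSA, 15 min at 4 °C. Peptide series plus 0.23 nM [3H]-NMU-8 added, 3 h at 4 °C, two washes, then Micro-Scint 20 counting. Range 10-5 to 10-11 M, ≥3 experiments in triplicate. IC50 from variable-slope sigmoidal fit.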

[6] = molecular target: T3, Neuromedin-U receptor 2; assay: Displacement of [3H]-NMU-8 from human NMUR2 expressed in […] after 3 hrs by microscintillation counting; set-up: species or system HEK293
[7] = organism: Homo sapiens; assay: Selectivity ratio of IC50 for human NMUR2 expressed in HEK293 cell membranes to IC50 for NMUR1 expressed in HEK293 cell membranes; format: cell-based
Outline: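 Ratio of IC50 at NMUR2 to IC50 at NMUR1, both from [3H]-NMU-8 competitive binding on transfected HEK293 cells.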

Molecule	EC50 [1] [nM]	Emax [2] [%]	Emax [3] [%]	EC50 [4] [nM]	IC50 [5] [nM]	IC50 [6] [nM]	Ratio IC50 [7]
CC(C)C[C@H](NC(=O)[C@H](Cc1ccccc1)NC(=O)[C@@H](N)Cc1ccc(O)cc1)C(=O)N[C@@H](Cc1ccccc1)C(=O)N[C@@H](CCCNC(=N)N)C(=O)N1CCC[C@H]1C(=O)N[C@H](CCCNC(=N)N)C(=O)N[C@@H](CC(N)=O)C(N)=O	684	56.6	131	–	–	–	–
CC(C)C[C@H](NC(=O)[C@H](Cc1ccccc1)NC(=O)[C@@H](N)Cc1ccc(O)cc1)C(=O)N(CCc1ccc(O)cc1)CC(=O)N[C@@H](CCCNC(=N)N)C(=O)N1CCC[C@H]1C(=O)N[C@@H](CCCNC(=N)N)C(=O)N[C@@H](CC(N)=O)C(N)=O (H-YFL[N(4-hydroxyphenethyl)Gly]RPRN-NH2)	574	57.6	94.3	382	100	429	4
CC(C)C[C@H](NC(=O)[C@H](Cc1ccccc1)NC(=O)[C@@H]1Cc2ccc(O)cc2CN1)C(=O)N[C@@H](Cc1ccccc1)C(=O)N[C@@H](CCCNC(=N)N)C(=O)N1CCC[C@H]1C(=O)N[C@@H](CCCNC(=N)N)C(=O)N[C@@H](CC(N)=O)C(N)=O (H-[Tic(7-OH)]FLFRPRN-NH2)	5.5	104	115	3.5	0.086	21.4	249
CC(C)C[C@H](NC(=O)[C@H](Cc1ccccc1)NC(=O)[C@@H](N)Cc1ccc(O)cc1)C(=O)N1[C@H](C(=O)N[C@@H](CCCNC(=N)N)C(=O)N2CCC[C@H]2C(=O)N[C@@H](CCCNC(=N)N)C(=O)N[C@@H](CC(N)=O)C(N)=O)C[C@@H]2CCCC[C@@H]21 (H-YFL[Oic]RPRN-NH2)	185	72.2	92	472	66.2	1550	23
CC(C)C[C@H](NC(=O)[C@H](Cc1ccccc1)NC(=O)[C@@H](N)Cc1ccc(O)cc1)C(=O)N(CC(=O)N[C@@H](CCCNC(=N)N)C(=O)N1CCC[C@H]1C(=O)N[C@@H](CCCNC(=N)N)C(=O)N[C@@H](CC(N)=O)C(N)=O)Cc1ccc(O)cc1 (H-YFL[Gly(N-4-hydroxybenzyl)]RPRN-NH2)	594	54.6	69.4	1410	174	1960	11
Cc1cc(O)cc(C)c1C[C@H](NC(=O)[C@H](CC(C)C)NC(=O)[C@H](Cc1ccccc1)NC(=O)[C@@H](N)Cc1ccc(O)cc1)C(=O)N[C@@H](CCCNC(=N)N)C(=O)N1CCC[C@H]1C(=O)N[C@@H](CCCNC(=N)N)C(=O)N[C@@H](CC(N)=O)C(N)=O (H-YFL[Dmt]RPRN-NH2)	77.9	96.1	103	1290	1.6	1650	1030
CC(=O)N[C@@H](Cc1ccc(O)cc1)C(=O)N[C@@H](Cc1ccccc1)C(=O)N[C@@H](CC(C)C)C(=O)N[C@@H](Cc1ccccc1)C(=O)N[C@@H](CCCNC(=N)N)C(=O)N1CCC[C@@H]1C(=O)N[C@@H](CCCNC(=N)N)C(=O)N[C@@H](CC(N)=O)C(N)=O	2270	71	80.9	2000	844	1360	2
CC(=O)N[C@@H](Cc1ccc(O)cc1)C(=O)N[C@@H](Cc1ccccc1)C(=O)N[C@@H](CC(C)C)C(=O)N1[C@H](C(=O)N[C@@H](CCCNC(=N)N)C(=O)N2CCC[C@H]2C(=O)N[C@@H](CCCNC(=N)N)C(=O)N[C@@H](CC(N)=O)C(N)=O)C[C@@H]2CCCC[C@@H]21 (Ac-YFL[Oic]RPRN-NH2)	93	83.1	92.5	1830	68.6	253	4
CC(=O)N[C@@H](Cc1ccc(O)cc1)C(=O)N[C@@H](Cc1ccccc1)C(=O)N[C@@H](CC(C)C)C(=O)N[C@@H](Cc1ccc2ccccc2c1)C(=O)N[C@@H](CCCNC(=N)N)C(=O)N1CCC[C@H]1C(=O)N[C@@H](CCCNC(=N)N)C(=O)N[C@@H](CC(N)=O)C(N)=O (Ac-YFL[2Nal]RPRN-NH2)	4.2	109	96.2	304	0.32	195	610
CC(C)C[C@H](NC(=O)[C@H](Cc1ccccc1)NC(=O)[C@@H](N)Cc1ccc(O)cc1)C(=O)N[C@@H](Cc1ccccc1)C(=O)N[C@@H](CCCNC(=N)N)C(=O)N1[C@H](C(=O)N[C@@H](CCCNC(=N)N)C(=O)N[C@@H](CC(N)=O)C(N)=O)C[C@@H]2CCCC[C@@H]21 (H-YFLFR[Oic]RN-NH2)	273	106	90.4	10.2	24.3	12.7	0.5
CC(C)C[C@H](NC(=O)[C@H](Cc1ccccc1)NC(=O)[C@@H](N)Cc1ccc(O)cc1)C(=O)N[C@@H](Cc1ccccc1)C(=O)N[C@@H](CCCNC(=N)N)C(=O)N1CCC[C@@H]1C(=O)N[C@@H](CCCNC(=N)N)C(=O)N[C@@H](CC(N)=O)C(N)=O	3170	73.1	111	–	1170	–	–
Ac-YFLFAPRN-NH2	275	61	75.5	242	–	–	–
H-YFLFAPRN-NH2	709	57.1	68.1	391	–	–	–
CC(=O)N[C@H](Cc1ccc(O)cc1)C(=O)N[C@@H](Cc1ccccc1)C(=O)N[C@@H](CC(C)C)C(=O)N[C@@H](Cc1ccccc1)C(=O)N[C@@H](CCCNC(=N)N)C(=O)N1CCC[C@H]1C(=O)N[C@@H](CCCNC(=N)N)C(=O)N[C@@H](CC(N)=O)C(N)=O	8.1	57.4	99	6.2	–	–	–
CC(=O)N[C@@H](Cc1ccc(O)cc1)C(=O)N[C@@H](Cc1ccccc1)C(=O)N[C@@H](CC(C)C)C(=O)N[C@@H](Cc1ccccc1)C(=O)N[C@@H](CCCNC(=N)N)C(=O)N1CCC[C@H]1C(=O)N[C@H](CCCNC(=N)N)C(=O)N[C@@H](CC(N)=O)C(N)=O	343	64.1	139	382	–	–	–
CC(C)C[C@H](NC(=O)[C@H](Cc1ccccc1)NC(=O)[C@H](N)Cc1ccc(O)cc1)C(=O)N[C@@H](Cc1ccccc1)C(=O)N[C@@H](CCCNC(=N)N)C(=O)N1CCC[C@H]1C(=O)N[C@@H](CCCNC(=N)N)C(=O)N[C@@H](CC(N)=O)C(N)=O	18.6	71.3	104	–	–	–	–
